Entries after “also recorded” stand apart in the source; their conditions may differ.

The subject of test [1] is AVP and AVP-pVIc complexes. Kind of test: Coarse screening of structural derivatives for enzyme inhibitors. The test is classed as biochemical, adenovirus serotype 2. The settings on record: 40 μM compound, 150 mM NaCl, 0.3 μM enzyme. An outline of the steps: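 AVP (adenovirus type 2, E. coli-expressed) or AVP-pVIc complexes (75 μM each, overnight at 4°C with 20 mM β-mercaptoethanol) were pre-incubated 9 min at 21°C with compound from 10 mM DMSO stock. Buffer was 20 mM Tris-HCl pH 8, 0.025% DDM, 0.1 mM DTT. For AVP, 40 μM pVIc was then added for 9 min more. Initial rates with 5 μM (Cbz-Leu-Arg-Gly-Gly-NH)₂-Rhodamine (ex 496/em 523 nm) were normalized to the no-inhibitor rate.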

For test [2], the target named is AVP (adenovirus proteinase) (Human adenovirus C serotype 2, UniProt P03252). Kind of test: Inhibition of AVP. The test is classed as biochemical, adenovirus serotype 2. A digest of the protocol:
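Purified adenovirus type 2 AVP was pre-incubated 9 min at 21°C with varied compound in 5 mM NaCl, 20 mM Tris-HCl pH 8, 0.025% DDM, 0.1 mM DTT. pVIc was then added to 20 μM for another 9 min. Rates with 5 μM (Cbz-Leu-Arg-Gly-Gly-NH)₂-Rhodamine were read every 10 s (ex 496/em 523 nm). IC50 came from a four-parameter logistic fit of initial rates.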

Test [3] deals with T1, AVP-pVIc complexes (Human adenovirus C serotype 2, UniProt P03252). Briefly: Inhibition of AVP-pVIc complexes, fluorogenic substrate assay. The test is classed as biochemical, adenovirus serotype 2.
T1 sequence (P03252 whole entry, one chain of several): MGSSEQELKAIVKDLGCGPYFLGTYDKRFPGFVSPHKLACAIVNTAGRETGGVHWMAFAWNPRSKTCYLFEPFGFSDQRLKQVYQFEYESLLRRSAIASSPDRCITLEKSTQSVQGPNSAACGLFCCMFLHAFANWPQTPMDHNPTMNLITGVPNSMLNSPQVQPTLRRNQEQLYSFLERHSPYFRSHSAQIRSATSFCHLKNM
Test [4] addresses T2, Trypsin (Bos taurus, UniProt P00760).
T2 sequence (P00760 24-246): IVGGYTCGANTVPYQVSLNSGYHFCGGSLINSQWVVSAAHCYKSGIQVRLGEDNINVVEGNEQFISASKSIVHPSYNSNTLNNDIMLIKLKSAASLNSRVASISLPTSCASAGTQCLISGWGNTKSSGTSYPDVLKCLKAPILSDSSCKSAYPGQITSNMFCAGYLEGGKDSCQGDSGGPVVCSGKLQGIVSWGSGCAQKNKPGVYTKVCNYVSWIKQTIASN
Kind of test: Selectivity assay with trypsin. The test is classed as biochemical. An outline of the steps:
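TPCK-treated trypsin was exposed to increasing compound at 21°C in 25 mM HEPES with 1 mM CaCl₂. Substrate hydrolysis was tracked as fluorescence increase (ex 496/em 523 nm). Rates were normalized to the no-inhibitor rate and expressed as % activity.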

In test [5] the target is T3, Papain (Carica papaya, UniProt P00784).
T3 sequence (P00784 134-345): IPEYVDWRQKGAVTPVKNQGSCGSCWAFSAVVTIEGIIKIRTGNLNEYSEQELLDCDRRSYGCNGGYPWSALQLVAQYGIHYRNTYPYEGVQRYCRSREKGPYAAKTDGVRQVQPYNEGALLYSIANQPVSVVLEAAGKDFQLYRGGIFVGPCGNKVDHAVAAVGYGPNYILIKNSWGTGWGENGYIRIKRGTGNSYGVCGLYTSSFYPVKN
Briefly: Selectivity assay with papain. The test is classed as biochemical. An outline of the steps:
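Papain was incubated with increasing compound for 10 min at 21°C in 25 mM sodium acetate with 1 mM DTT. Hydrolysis of the fluorogenic substrate was followed over time (ex 496/em 523 nm). Rates were normalized to the rate without inhibitor and reported as % activity.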

Test [6] deals with T1, AVP-pVIc complexes. Briefly: Competitive inhibition of AVP-pVIc complexes. The test is classed as biochemical, adenovirus serotype 2.
For test [7], the target named is AVP (Human adenovirus C serotype 2, UniProt P03252). Briefly: Mixed inhibition of AVP. The test is classed as biochemical, adenovirus serotype 2.
Sequence of AVP (P03252 whole entry): as the sequence (P03252 whole entry, one chain of several) above
In test [8] the target is Adenovirus proteinase (AVP) (Human adenovirus 2) (UniProt P03252). The settings on record: cited from earlier work.
Sequence of Adenovirus proteinase (AVP) (Human adenovirus 2) (P03252 whole entry): as the sequence (P03252 whole entry, one chain of several) above
The mark [9] stands for this setting: 20 pM trypsin, 10 min, pH 7.5, 10 μM (Ile-Pro-Arg-NH)2-Rhodamine.
Setting [10] is: concentrations 50-fold higher than that inhibiting AVP or AVP-pVIc by more than 90%.
Setting [11] is: 0.18 μM papain, pH 5, 10 μM (Phe-Arg-NH)2-Rhodamine.
Where [12] appears, read: best fitting model, SigmaPlot Kinetic Module.

Sequence of AVP (adenovirus proteinase) (P03252 whole entry): as the sequence (P03252 whole entry, one chain of several) above
Sequence of pVIc (P03274 whole entry, looked up): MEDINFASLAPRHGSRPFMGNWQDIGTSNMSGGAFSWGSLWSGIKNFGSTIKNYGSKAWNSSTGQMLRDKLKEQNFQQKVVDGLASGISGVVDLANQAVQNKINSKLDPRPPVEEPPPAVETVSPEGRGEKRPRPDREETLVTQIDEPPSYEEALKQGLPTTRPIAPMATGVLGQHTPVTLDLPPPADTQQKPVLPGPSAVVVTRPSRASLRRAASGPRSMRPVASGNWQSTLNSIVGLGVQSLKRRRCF

For the compound `O=C(Nc1ccc(S(=O)(=O)c2ccc(NC(=O)C(F)(F)N3CCOCC3)cc2)cc1)C(F)(F)N1CCOCC1` [NSC 106721, N-[4-[4-[(2,2-difluoro-2-morpholin-4-ylacetyl)amino]phenyl]sulfonylphenyl]-2,2-difluoro-2-morpholin-4-ylacetamide], the “Inhibition in coarse screen” value in test [1] is “inhibit either the activation of AVP or the activity of AVP-pVIc complexes”.

For the compound `O=C(CN(C1CCCCC1)C1CCCCC1)Nc1ccc(S(=O)(=O)c2ccc(NC(=O)CN(C3CCCCC3)C3CCCCC3)cc2)cc1` [NSC 37249, 2-(dicyclohexylamino)-N-[4-[4-[[2-(dicyclohexylamino)acetyl]amino]phenyl]sulfonylphenyl]acetamide], the IC50 – broadly, the concentration needed to halve the response being measured – came to 140 nM in test [2] and 490 nM in test [3]. In addition, the figures for the Inhibition of trypsin entry in test [4] (setting [9]), in test [4] (setting [10]) and in test [4] (concentrations up to 18 μM) were “No Inhibition”, “did not inhibit” and “no inhibition was observed”, respectively. In addition, the Inhibition of papain entry in test [5] (setting [11]) is recorded as “No Inhibition”; in test [5] (setting [10]) it was “did not inhibit”; in test [5] (concentrations up to 50-fold the Ki for AVP), “no inhibition was observed”. Further, the Ki – broadly, a measure of affinity in units of concentration, obtained from inhibition or displacement – in test [6] (Ki AVP:pVIc, competitive inhibition model, substrate 2.5-20 μM) amounted to 403 nM; in test [7], 150 nM. Further, in test [6] (setting [12]), the “Type of inhibition, AVP-pVIc complexes” value is on record as “Competitive Inhibition; also recorded: competitive inhibitor”. The “Type of inhibition, AVP” value in test [7] (setting [12]) is reported as “Mixed Inhibition”. Also, the “Inhibition in coarse screen” value in test [1] is recorded as “inhibit either the activation of AVP or the activity of AVP-pVIc complexes; also recorded: effective inhibitors”.

Consider `CC(C)CCN(CCC(C)C)CC(=O)Nc1ccc(S(=O)(=O)c2ccc(NC(=O)CN(CCC(C)C)CCC(C)C)cc2)cc1` [NSC 37248, 2-[bis(3-methylbutyl)amino]-N-[4-[4-[[2-[bis(3-methylbutyl)amino]acetyl]amino]phenyl]sulfonylphenyl]acetamide], for which the IC50 in test [2] worked out at 880 nM; in test [3], 2100 nM. Further, the Inhibition of trypsin entry in test [4] (setting [9]) is reported as “No Inhibition”. Further, the Inhibition of papain result in test [5] (setting [11]) is recorded as “No Inhibition”. Further, in test [1], the “Inhibition in coarse screen” value is listed as “inhibit either the activation of AVP or the activity of AVP-pVIc complexes; also recorded: effective inhibitors”.

pVIc (from UniProt P03274): the Kd (as a rule, a measure of binding affinity in units of concentration) in test [8] was 4400 nM.

For the compound `O=C1CN2CCN(CC2)CC(=O)Nc2ccc(cc2)S(=O)(=O)c2ccc(cc2)NC(=O)CN2CCN(CC2)CC(=O)Nc2ccc(cc2)S(=O)(=O)c2ccc(cc2)N1` [NSC 36806, 2,21-dithia-7,10,13,16,26,29,32,35-octaazaheptacyclo[34.2.2.23,6.210,13.217, 20.222,25.229,32]pentaconta-1(38),3,5,17,19,22,24,36,39,43,45,49-dodecaene-8,15,27,34-tetrone 2,2,21,21-tetraoxide], in test [3], the IC50 turned out to be 18000 nM. Also, the Inhibition of trypsin result in test [4] (setting [9]) was “did not inhibit”.

In the case of `CC1COCC(C)N1CC(=O)Nc1ccc(S(=O)(=O)c2ccc(NC(=O)CN3C(C)COCC3C)cc2)cc1` (centres unmarked) [NSC 106702, 2-(3,5-dimethylmorpholin-4-yl)-N-[4-[4-[[2-(3,5-dimethylmorpholin-4-yl)acetyl]amino]phenyl]sulfonylphenyl] acetamide], in test [1], the “Inhibition in coarse screen” value is “inhibit either the activation of AVP or the activity of AVP-pVIc complexes”.

Source of the values: article PMC3810942 (FEBS letters, 2013).
